Screens from PubChem BioAssay.
An excerpt weighted towards active compounds, which were near 4.7% of everything screened.
IMP-1 inhibitor – IMP-1 metallo-beta-lactamase inhibitors, primary screen, biochemical, epi-absorbance readout, Pseudomonas aeruginosa enzyme; metallo-beta-lactamase IMP-1 (Pseudomonas aeruginosa); purified IMP-1, nitrocefin hydrolysis, epi-absorbance fluorescence; inhibition, % at 5.6 µM; hit rate 0.45% among 290,000; AID 1556, 2009;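 active = inhibition above the mean plus 3 SD of all compounds in the same screening run, cut at about 4.5% in these data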;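 also: 0% = IMP-1 with DMSO and 100% = DMSO wells lacking enzyme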
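System: Purified IMP-1 | Read-out basis: Percent enzyme inhibition | Controls: IMP-1 with DMSO as 0%, enzyme-free DMSO as 100% | Replicates: One well per compound | Doses: 5.6 µM nominal single concentration | Detection: Epi-absorbance fluorescence, 480 nm excitation, 530 nm emission | Incubation: 25 °C, 15 min preincubation, 25 min reaction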
Mdm2 MdmX PPI – inhibitors of human Mdm2-MdmX association, primary screen, cell-based, luminescence, split luciferase, SaOS-2, uHTS | Protein Mdm4 (Homo sapiens) + E3 ubiquitin-protein ligase Mdm2 (Homo sapiens), … | SaOS-2 split-luciferase Mdm2/MdmX complementation | inhibition, % at 8 µM | hit rate 3% among 330,000;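 active = inhibition of at least 50% at 8 µM in the primary screen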
Target sequence (O15151 whole entry, looked up): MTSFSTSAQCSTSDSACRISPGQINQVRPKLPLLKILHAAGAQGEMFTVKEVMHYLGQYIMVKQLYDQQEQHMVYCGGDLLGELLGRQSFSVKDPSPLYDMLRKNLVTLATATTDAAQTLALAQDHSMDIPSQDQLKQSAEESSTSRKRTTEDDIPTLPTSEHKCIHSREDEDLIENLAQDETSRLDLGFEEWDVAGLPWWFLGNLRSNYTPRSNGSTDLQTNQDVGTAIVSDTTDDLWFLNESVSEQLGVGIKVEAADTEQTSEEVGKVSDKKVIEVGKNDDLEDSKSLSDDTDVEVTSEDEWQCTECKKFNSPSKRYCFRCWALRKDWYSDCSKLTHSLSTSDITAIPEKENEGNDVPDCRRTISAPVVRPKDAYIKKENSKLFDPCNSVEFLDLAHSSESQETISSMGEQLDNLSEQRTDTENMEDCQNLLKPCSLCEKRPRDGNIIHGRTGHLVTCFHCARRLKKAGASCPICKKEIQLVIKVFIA
Target sequence (Q00987 whole entry, looked up): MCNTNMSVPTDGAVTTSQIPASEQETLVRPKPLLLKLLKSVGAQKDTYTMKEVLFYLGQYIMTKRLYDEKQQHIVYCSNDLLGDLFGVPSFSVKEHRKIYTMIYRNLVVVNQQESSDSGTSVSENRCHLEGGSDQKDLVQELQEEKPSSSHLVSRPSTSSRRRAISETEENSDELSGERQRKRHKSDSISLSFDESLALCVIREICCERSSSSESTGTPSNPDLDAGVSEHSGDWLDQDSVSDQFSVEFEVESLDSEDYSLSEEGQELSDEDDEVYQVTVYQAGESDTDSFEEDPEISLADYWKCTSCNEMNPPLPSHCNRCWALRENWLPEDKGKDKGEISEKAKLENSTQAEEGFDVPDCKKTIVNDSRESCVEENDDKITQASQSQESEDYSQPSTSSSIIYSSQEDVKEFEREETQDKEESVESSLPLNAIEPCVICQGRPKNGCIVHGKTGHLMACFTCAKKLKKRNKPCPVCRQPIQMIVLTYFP
697 NFkB inh – inhibitors of PMA/ionomycin-induced NF-kB reporter, 697 cells, primary screen, B-cell NF-kB inhibitor project, cell-based, luminescence, uHTS; hit rate 0.33% among 330,000; 697 B-cell NF-kB luciferase reporter, 16 h; inhibition, % at 4 µM; in the data active = inhibition above about 35%
VIM-2 inhibitor – VIM-2 metallo-beta-lactamase inhibitors, primary screen, biochemical, epi-absorbance readout, Pseudomonas aeruginosa enzyme | purified VIM-2, nitrocefin hydrolysis, epi-absorbance fluorescence | inhibition, % at 5.6 µM | hit rate 0.89% among 290,000 | AID 1527, 2009;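 active = inhibition above the mean of all tested compounds plus 3 SD, cutoff set per screening run, cut at about 7.5% in these data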;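 also: red hydrolysis product quenches plate fluorescence so inhibitors raise well fluorescence; 0% = enzyme with DMSO and 100% = DMSO without enzyme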
Jurkat NFkB inh – inhibitors of induced NF-kB luciferase reporter, primary screen, TCR NF-kB activation inhibitor project, cell-based, luminescence, uHTS | Jurkat, PMA/ionomycin-induced NF-kB luciferase reporter | inhibition, % at 4 µM | hit rate 0.53% among 330,000; in the data active = inhibition above about 50%
aSyn UTR inh – MLPCN primary screen, SNCA 5' untranslated region; AID 1813, 2009; inhibition, % (tested at 7.5 µM); alpha-synuclein 5'UTR reporter, inhibitor activity; hit rate 0.82% among 300,000; in the data active = inhibition above about 60%;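 also: H4 neuroglioblastoma cells stably carrying SNCA 5'UTR luciferase fusion; 0% = DMSO wells and 100% = positive control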
Jurkat NFkB conf – PMA/ionomycin-induced NF-kB reporter inhibitors, Jurkat retest, confirmation, T-cell NF-kB inhibitor project, cell-based, luminescence, single concentration; shares compounds with Jurkat NFkB inh; Jurkat NF-kB luciferase, 16 h; inhibition, % at 4 µM; hit rate 27% among 2,700;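 active = inhibition reaching about 45% at 4 µM in either replicate, limit read from the data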;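 also: plate controls were PMA/ionomycin stimulated DMSO wells for no effect and unstimulated DMSO wells for full effect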
Active calls of the source: *; · = no result given.

SMILES | IMP-1 inhibitor | Mdm2 MdmX PPI | 697 NFkB inh | VIM-2 inhibitor | Jurkat NFkB inh | aSyn UTR inh | Jurkat NFkB conf
COc1ccc([C@H]2CC(=O)C=C(c3cc(C)ccc3OC)C2)cc1 | · | 40 | -12 | · | 58* | · | 26
COc1ccc2cc(-c3ccccc3F)ncc2c1 | · | -230 | -229 | · | -186 | · | -109
COc1ccc(-c2sc3ccccc3c2C#Cc2cncn2C)cc1 | · | 38 | -12 | · | 1 | · | ·
COc1cc(OC)cc(-c2nc3cc(C)ccc3o2)c1 | -2 | -193 | -175 | -4 | -151 | -216 | -72
CC/C(O)=C1\C(=O)CCCC1=NCc1nc2ccccc2[nH]1 | -3 | 10 | -6 | -3 | -10 | 4 | ·
COc1ccc(NC(=O)NNC(=O)c2ccc(-c3ccccc3)cc2)c(OC)c1 | -2 | -22 | 2 | -4 | -2 | 11 | ·
CCN1CCN(c2cc(C)c3cc(NC(=O)c4cccc(OC)c4)ccc3n2)CC1 | -2 | 16 | -1 | -2 | -20 | -124 | ·
CC(Cl)C(=O)Nc1c2c(nn1-c1ccccc1)CSC2 (stereo unspecified) | -3 | 7 | -14 | -1 | -12 | -10 | ·
COc1cc2nc(NC(=O)c3ccco3)sc(=O)c2cc1OC | 0 | 2 | 24 | 0 | 80* | 23 | 89*
N#Cc1ccc(CN2CCN(C(=O)CNC(=O)Cc3ccccc3)CC2)cc1 | · | 12 | 14 | · | -6 | · | ·
O=S(=O)(Nc1ccc(OC(F)F)cc1)c1ccc(-c2ccon2)s1 | -2 | 15 | -2 | -4 | -2 | 2 | ·
Cc1cc(CN2C(=O)c3ccccc3C2=O)cc(N2CCOCC2)c1 | -2 | 1 | -14 | -2 | -7 | -30 | ·
COc1ccc(C(=S)N2CCN(c3cccc(Cl)c3)CC2)c(OC)c1 | -2 | 44 | -38 | -2 | 63* | 43 | -5
CC1CCN(C(=O)COC(=O)c2ccc([N+](=O)[O-])o2)CC1 | · | 14 | 0 | · | 6 | · | ·
C/C(=N\NC(=O)c1cc(-c2cccc(OC(C)C)c2)nc2ccccc12)c1cccnc1 | -3 | 22 | -10 | -4 | -9 | 17 | ·
CCN(CC)CCCNc1oc(/C=C/c2ccccc2)nc1C#N | 0 | 5 | -48 | -2 | -43 | -64 | ·
CC(=O)c1sc(NC(=O)CN2C(=O)C3CCCCC3C2=O)nc1-c1ccccc1 (stereo unspecified) | · | -5 | 20 | · | 7 | · | ·
CCCCNc1c(-c2ccc(OC)c(Sc3ccc(OC)cc3)c2)nc2cnccn12 | · | 33 | -14 | · | 1 | · | ·
N#Cc1ccsc1NC(=O)C1CCN(S(=O)(=O)c2cccs2)CC1 | · | 2 | -9 | · | 3 | -2 | ·
O=C(Cn1ncc(Cl)c(Cl)c1=O)NCC1CCCCC1 | -3 | · | · | -3 | · | · | ·
O=C(c1ccc2c(c1)OCCO2)N1CCN(c2ccc([N+](=O)[O-])cc2)CC1 | 0 | -1 | 7 | 1 | 56* | 12 | -12
Cc1c(C(=O)OCC(=O)N2CCN(c3ccccc3)CC2)oc2ccccc12 | · | -1 | -10 | · | 3 | · | ·
O=C(CN(Cc1ccc(F)cc1)C(=O)CCC(=O)Nc1nccs1)NCC1CCCO1 (stereo unspecified) | 0 | -37 | 7 | -1 | 1 | -24 | ·
Cc1cccc(OCC(=O)Nc2cc(C)ccc2O)c1 | -3 | 3 | 29 | 0 | 72* | -37 | 55*
COc1cc2c(cc1OC)C(COc1ccc(F)cc1)N(C(C)=O)CC2 (stereo unspecified) | -1 | -1 | -12 | -1 | 45 | 22 | ·
SMILES | IMP-1 inhibitor | Mdm2 MdmX PPI | 697 NFkB inh | VIM-2 inhibitor | Jurkat NFkB inh | aSyn UTR inh | Jurkat NFkB conf
COc1ccc(NC(=O)/C(C#N)=C/c2cc(C)n(-c3ccc(N4CCOCC4)c([N+](=O)[O-])c3)c2C)cc1 | -2 | 6 | -25 | -1 | 34 | 33 | ·
CN(CC(=O)Nc1ccc(Cl)c(C(F)(F)F)c1)C(=O)CCN1C(=O)C2CCCCC2C1=O (stereo unspecified) | · | 33 | 12 | · | 12 | 17 | ·
COc1ccc(N(C)S(=O)(=O)c2cccc(C(=O)N3CCN(S(=O)(=O)c4ccc(C)cc4)CC3)c2)cc1 | -4 | 15 | 1 | -4 | 6 | 25 | ·
CC(=O)Nc1ccc(-c2c(C)cc3oc(=O)cc(-c4ccccc4)c3c2C)cc1 | · | 23 | -17 | · | · | · | ·
O=C(Nc1ccc2c(c1)OCCO2)c1ccc(Cl)c(Cl)c1 | -3 | -155 | -45 | -3 | -151 | -131 | -132
CC(C(=O)Nc1ccc(OCc2ccccc2)cc1)N1CCCC1 (stereo unspecified) | -4 | -3 | -14 | -3 | -33 | -25 | ·
CC1(C)Cc2c(sc(NC(=O)COc3ccc(Cl)cc3)c2C(N)=O)C(C)(C)N1 | 0 | 26 | -8 | 2 | -27 | -33 | ·
CN1/C(=C/c2cccc[n+]2C)Sc2ccccc21 | -1 | 40 | 13 | 1 | 71* | 16 | 6
O=C(NC12CC3CC(CC(C3)C1)C2)c1ccc(-c2ccc(Cl)cc2)o1 | 0 | -18 | -180 | 0 | -153 | -251 | -73
CC(=C/c1ccccc1)/C=N/NC(=O)c1cccs1 | -3 | -157 | -206 | -3 | -171 | -90 | -102
Cc1ccc(NC(=O)c2ccc(S(=O)(=O)N3CCOCC3)cc2)cc1 | -2 | 12 | 8 | -1 | -13 | -20 | ·
S=C(NCCCN1CCOCC1)N1CCN(c2nc(-c3ccccc3)cs2)CC1 | -2 | 20 | 16 | -3 | -3 | 11 | ·
CC1(C)CC(N2CCN(c3ccccc3)CC2)=CC(=[N+]2CCCC2)C1 | 1 | 37 | 5 | 0 | 57* | -3 | 28
CCOC(=O)CN1C(=O)NC2(CCCc3ccccc32)C1=O (stereo unspecified) | -2 | 13 | -12 | 2 | -2 | 9 | ·
COc1ccc(S(=O)(=O)N2CCCC2CNC(=O)C(=O)NCc2ccco2)cc1 (stereo unspecified) | · | 5 | 15 | · | 13 | -8 | ·
Brc1ccc(C2=Nn3c(nnc3-c3cccnc3)SC2)s1 | -2 | -20 | -17 | 1 | -7 | 6 | ·
COc1cccc(NC(=O)N2C3CCCC2CC(NC(=O)C(C)(C)C)C3)c1 (stereo unspecified) | -3 | 5 | -23 | -2 | -3 | 3 | ·
O=[N+]([O-])c1ccc(CN2CCN(c3ccc([N+](=O)[O-])cc3)CC2)cc1 | -1 | 0 | -15 | 0 | 60* | 6 | 21
